SMILES strings stand for the structures.

The target of series [1] is T1, Neuropeptide Y receptor type 5 (Homo sapiens, UniProt Q15761).
T1 sequence (Q15761 whole entry): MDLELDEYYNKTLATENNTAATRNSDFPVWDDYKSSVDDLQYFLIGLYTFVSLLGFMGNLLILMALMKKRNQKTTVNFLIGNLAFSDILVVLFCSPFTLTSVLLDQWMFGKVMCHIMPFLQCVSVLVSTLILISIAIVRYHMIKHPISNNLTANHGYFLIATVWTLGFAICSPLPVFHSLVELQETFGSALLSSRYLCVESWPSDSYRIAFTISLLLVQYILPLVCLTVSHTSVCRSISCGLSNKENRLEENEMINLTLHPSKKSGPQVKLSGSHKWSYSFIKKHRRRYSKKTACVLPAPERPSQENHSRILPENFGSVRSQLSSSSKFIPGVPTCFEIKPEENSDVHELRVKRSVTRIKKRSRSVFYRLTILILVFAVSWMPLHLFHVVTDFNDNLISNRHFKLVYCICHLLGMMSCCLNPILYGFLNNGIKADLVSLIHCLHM
Put plainly: Binding affinity to human NPY5 receptor.

The target in series [2] is Neuropeptide Y receptor type 4 (Homo sapiens, UniProt P50391). As to the kind of experiment: Antagonist activity at human NPY4 receptor assessed as calcium mobilization by FLIPR assay. It is filed as functional.
The target of series [3] is T2, Neuropeptide Y receptor type 2 (Homo sapiens, UniProt P49146).
T2 sequence (P49146 whole entry): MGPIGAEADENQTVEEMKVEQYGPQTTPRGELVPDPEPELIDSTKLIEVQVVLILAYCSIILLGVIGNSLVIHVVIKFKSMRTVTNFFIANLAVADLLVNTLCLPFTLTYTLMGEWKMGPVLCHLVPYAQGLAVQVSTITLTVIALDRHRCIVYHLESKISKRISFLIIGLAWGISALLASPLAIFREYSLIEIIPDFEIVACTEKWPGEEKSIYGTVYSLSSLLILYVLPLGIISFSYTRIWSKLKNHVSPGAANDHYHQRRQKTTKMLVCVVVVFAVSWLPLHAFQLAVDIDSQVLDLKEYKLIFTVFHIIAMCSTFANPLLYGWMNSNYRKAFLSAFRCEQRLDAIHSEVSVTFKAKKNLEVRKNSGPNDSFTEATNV
As to the kind of experiment: Antagonist activity at human NPY2 receptor assessed as calcium mobilization by FLIPR assay. It is filed as functional.

Series [4] relates to Liver microsomes. As to the kind of experiment: Intrinsic clearance in human liver microsome. The class given is ADME.
Series [5] deals with T1, Neuropeptide Y receptor type 5. As to the kind of experiment: Antagonist activity at human NPY5 receptor assessed as calcium mobilization by FLIPR assay. The class given is functional.
In series [6] the test system is Liver microsomes. As to the kind of experiment: Intrinsic clearance in rat liver microsome. The class given is ADME.
The target in series [7] is T3, Neuropeptide Y receptor type 1 (Homo sapiens, UniProt P25929).
T3 sequence (P25929 whole entry): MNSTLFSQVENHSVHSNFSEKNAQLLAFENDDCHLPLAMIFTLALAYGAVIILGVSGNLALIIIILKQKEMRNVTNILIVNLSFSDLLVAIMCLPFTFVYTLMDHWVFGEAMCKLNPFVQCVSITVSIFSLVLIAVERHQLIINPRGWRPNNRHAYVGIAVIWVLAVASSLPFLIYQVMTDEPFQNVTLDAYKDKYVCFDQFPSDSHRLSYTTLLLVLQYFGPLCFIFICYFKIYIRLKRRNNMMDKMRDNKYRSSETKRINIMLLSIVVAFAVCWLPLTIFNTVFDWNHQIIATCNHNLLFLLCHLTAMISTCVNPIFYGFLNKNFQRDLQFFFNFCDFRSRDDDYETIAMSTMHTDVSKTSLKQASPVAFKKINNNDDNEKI
Put plainly: Antagonist activity at human NPY1 receptor assessed as calcium mobilization by FLIPR assay. The class given is functional.

Series [8] in a line: Drug uptake in rat brain at 10 mg/kg, po after 4 hrs. The class given is ADME, organism-based. Details: dose 10 mg/kg, route oral. Conditions: read-out: Drug uptake. An outline of the steps:
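Rat single oral dose of 10 mg/kg, two animals; plasma and brain homogenate levels measured at 4 h and averaged; quantification limit 2 ng/mL plasma, 2 ng/g brain.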

Series [9] in a line: Plasma concentration in rat at 10 mg/kg, po after 4 hrs. The class given is ADME, organism-based. Details: dose 10 mg/kg, route oral. The essentials:
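Single oral dose of 10 mg/kg in rats, two animals. Plasma was sampled at 4 h and the two values averaged. LOQ 2 ng/mL.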

The subject of another series is Rattus norvegicus. As to the kind of experiment: Antistress activity against chronic mild stress Sprague-Dawley rat model assessed as increase sucrose consumption at 5 mg/kg, ip bid measured after 4 weeks. Particulars: route intraperitoneal. The class given is functional.
Series [10] concerns the target T3, Neuropeptide Y receptor type 1. As to the kind of experiment: Binding affinity to NPY1 receptor.
Series [11] concerns the target T1, Neuropeptide Y receptor type 5. As to the kind of experiment: Binding affinity to NPY5 receptor.

Chain of Neuropeptide Y receptor type 4 (P50391 whole entry): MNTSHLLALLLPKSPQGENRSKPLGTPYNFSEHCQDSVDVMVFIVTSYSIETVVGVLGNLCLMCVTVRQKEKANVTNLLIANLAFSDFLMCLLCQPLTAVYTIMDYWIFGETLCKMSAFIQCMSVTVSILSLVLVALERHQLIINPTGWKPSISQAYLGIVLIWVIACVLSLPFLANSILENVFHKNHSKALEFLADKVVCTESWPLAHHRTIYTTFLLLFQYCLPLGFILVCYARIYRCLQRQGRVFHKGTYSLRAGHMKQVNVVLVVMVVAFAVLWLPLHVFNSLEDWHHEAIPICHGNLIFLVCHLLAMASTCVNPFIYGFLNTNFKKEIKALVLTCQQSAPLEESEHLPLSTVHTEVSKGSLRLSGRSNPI

On to `COc1ccc2c(c1)OCCc1sc(NC[C@H]3CC[C@H](NS(C)(=O)=O)CC3)nc1-2`, for which the Ki in [1] is 6.7 nM.
In [1], `CS(=O)(=O)NC[C@H]1CC[C@H](Nc2nc3c(s2)CCCc2ccc(F)cc2-3)CC1` came in with an inhibition constant (Ki) of 1.1 nM.
Take `O=S(=O)(NC[C@H]1CC[C@H](Nc2nc3c(s2)CCSc2ccccc2-3)CC1)c1cccs1`: the IC50 is more than 1000 nM in series [2], more than 1000 nM in series [3], 3.8 nM in series [5] and more than 1000 nM in [7]. In addition, the results for the CL in the series on Liver microsomes [4] and in the series with Liver microsomes [6] were 6.9 L/min and 120 mL/min, respectively. In addition, in series [1], the Ki came to 1.9 nM. The concentration at 4 h stood at 10 ng/g in series [8] and 8 ng/mL in [9].
`CC(C)S(=O)(=O)NCCOCCNc1nc2c(s1)CCCc1ccc(F)cc1-2`: the affinity in [1], expressed as Ki, was 2.4 nM.
As to `CS(=O)(=O)NCCCCCNc1nc2c(s1)CCSc1ccc(F)cc1-2`, the values for the CL in the series with Liver microsomes [4] and in the series with Liver microsomes [6] were 6.8 L/min and 89 mL/min, respectively. Moreover, the affinity in series [1], expressed as Ki, was 1.7 nM. Also, the concentration at 4 h came to 140 ng/g in series [8] and 61 ng/mL in series [9].
On to `CS(=O)(=O)NC[C@H]1CC[C@H](Nc2nc3c(s2)CCOc2ccccc2-3)CC1`, for which the IC50 in [5] is 3.9 nM. In series [1], this compound yielded a Ki of 16.1 nM.
`O=S(=O)(CC(F)(F)F)NCCCCNc1nc2c(s1)CCCc1ccc(F)cc1-2`: the IC50 in series [5] was 1.9 nM. For the same compound, the Ki in [1] turned out to be 3.4 nM.
Turning to `CCS(=O)(=O)NCCCCCNc1nc2c(s1)CCSc1ccccc1-2`, in [5], the IC50 was 0.6 nM. In series [1], this compound gave a Ki of 0.8 nM. The concentration at 4 h in series [9] was determined as 14 ng/mL.
Take `CCS(=O)(=O)NCCCCCNc1nc2c(s1)CCCc1ccc(F)cc1-2`: the IC50 in [5] worked out at 1.3 nM. In series [1], this compound registered a Ki of 0.9 nM.
`COc1ccc(C)cc1S(=O)(=O)NC[C@H]1CC[C@H](Nc2nc3c(s2)CCSc2ccccc2-3)CC1`: the IC50 in [2] was more than 1000 nM; in series [3], more than 1000 nM; in [5] it was 34.6 nM; in series [7] it was more than 1000 nM. The same compound displayed a Ki in series [1] of 4.9 nM.
In the case of `CCS(=O)(=O)NC[C@H]1CC[C@H](Nc2nc3c(s2)CCSc2ccccc2-3)CC1`, the IC50 in [2] is more than 1000 nM; in series [3], more than 1000 nM; in series [5], 30.8 nM; in series [7] it was more than 1000 nM. In addition, in series [1], the Ki is 2.8 nM.
Regarding `CC(C)S(=O)(=O)NCCCCCNc1nc2c(s1)CCCc1ccc(F)cc1-2`, in series [5], the IC50 is 98.7 nM. Moreover, the Ki in [1] is 46 nM.
For the compound `O=S(=O)(NC[C@H]1CC[C@H](Nc2nc3c(s2)CCSc2ccccc2-3)CC1)c1cccc2ccccc12`, the IC50 in series [5] came to 43.6 nM. Moreover, in [1], the Ki came to 13.9 nM.
Consider `Cn1cnc(S(=O)(=O)NC[C@H]2CC[C@H](Nc3nc4c(s3)CCSc3ccccc3-4)CC2)c1`, for which, in series [5], the IC50 worked out at 10.4 nM. Affinity in [1] was put at a Ki of 21.5 nM.
In the case of `COc1cccc2c1OCCc1sc(N[C@H]3CC[C@H](CNS(C)(=O)=O)CC3)nc1-2`, in series [1], the affinity corresponds to a Ki of 1.1 nM.
Regarding `CS(=O)(=O)N[C@H]1CC[C@H](Nc2nc3c(s2)CCCc2ccc(F)cc2-3)CC1`, the IC50 in series [5] turned out to be 8.8 nM. In series [1], this compound returned a Ki of 27 nM.
In the case of `CN(C)CCC[C@@]1(c2ccc(F)cc2)OCc2cc(C#N)ccc21` [ESCITALOPRAM], the Activity in the series with Rattus norvegicus is more than 10%.
As to `CS(=O)(=O)NCCCCCNc1nc2c(s1)CCSc1ccccc1-2`, in [5], the IC50 is 5 nM. The Ki in series [1] turned out to be 8.8 nM.
With `COc1ccccc1CNCCCCCCNCCSSCCNCCCCCCNCc1ccccc1OC` [BENEXTRAMINE], the figures for the inhibitory constant (Ki) in series [10] and in [11] were 1800 nM and 5000 nM, respectively.
Take `O=S(=O)(CC(F)(F)F)NCCCCCNc1nc2c(s1)CCCc1ccc(F)cc1-2`: the half-inhibitory concentration (IC50) in series [5] worked out at 9.9 nM. The compound also showed a Ki in series [1] of 7.5 nM.
On to `CS(=O)(=O)NCCCCCNc1nc2c(s1)CCCc1ccc(F)cc1-2`, for which the IC50 in [5] was found to be 0.9 nM.

These data come from ChEMBL document CHEMBL1833793 (Bioorg Med Chem Lett, 2011).
